Reference: ChEMBL document CHEMBL1629690, “Development of hexadecyloxypropyl tenofovir (CMX157) for treatment of infection caused by wild-type and nucleoside/nucleotide-resistant HIV” (Antimicrob Agents Chemother, 2010)

Key:
Assay type in all cases: cell-based
[1] = Cytotoxicity against human HuH7 cells after 24 hrs by XTT assay; details: huh-7, 24 h
Procedure, shortened: (§1)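 Six-concentration growth-inhibition test: 10 to 0.032 μM for the prodrug and TDF, up to 100 μM for TFV, with Triton X-100 run in parallel. Cell lines were split 1:2 the day before and seeded at 5 × 10^3 to 2 × 10^4 cells/well, with adherent lines left overnight. Dendritic cells were derived with GM-CSF/IL-4 for 7 days, then LPS 10 ng/ml for 2 days. Viability was read by XTT.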

[2] = Cytotoxicity against human ME180 cells after 24 hrs by XTT assay; details: me-180, 24 h; procedure, shortened: as §1
[3] = Cytotoxicity against human dendritic cells after 24 hrs by XTT assay; procedure, shortened: as §1
HepG2 = assay: Cytotoxicity against human HepG2 cells after 24 hrs by XTT assay; details: hepg2, 24 h; procedure, shortened: as §1
PBMC = assay: Cytotoxicity against PHA/IL-2-stimulated human PBMC after 24 hrs by XTT assay; procedure, shortened: as §1
HeLa = assay: Cytotoxicity against human HeLa cells after 24 hrs by XTT assay; procedure, shortened: as §1
CEM-SS = assay: Cytotoxicity against human CEM-SS cells after 24 hrs by XTT assay; procedure, shortened: as §1

Measured: Activity

CC(C)OC(=O)OCOP(=O)(CO[C@H](C)Cn1cnc2c(N)ncnc21)OCOC(=O)OC(C)C.O=C(O)/C=C/C(=O)O [TENOFOVIR DISOPROXIL FUMARATE]
Non-toxic: all assays above
